# Published values gathered from unrelated publications.
# Protocols differ between the studies behind these lines.
# Action: inhibitor
# EGFR L858R/T790M: Epidermal growth factor receptor (EGFR, Homo sapiens, UniProt P00533, L858R/T790M)
# EGFR: Epidermal growth factor receptor (EGFR, Homo sapiens, UniProt P00533)
# EGFR L858R: Epidermal growth factor receptor (EGFR, Homo sapiens, UniProt P00533, L858R)
target,observed,method,concentration,inhibition [%],Compound
EGFR L858R/T790M,enzyme activity,ELISA,0.1 µM,23.9,C=CC(=O)Nc1cc(Nc2nc(N3CCc4sccc4C3)c3cccnc3n2)c(OC)cc1N1CCSCC1
EGFR,enzyme activity,FRET,1 µM,7,CN(C)C1CCN(CC#Cc2nn(C3CCCC3)c3nc(NCc4ccccc4)ncc23)C1 (stereo not drawn)
EGFR L858R/T790M,enzyme activity,ELISA,0.1 µM,6,CCC(=O)Nc1cc(Nc2nc(N3CCc4sccc4C3)c3cccnc3n2)c(OC)cc1N(C)C
EGFR L858R/T790M,enzyme activity,,1 µM,99,C=CC(=O)Nc1cc(Nc2nccc(Nc3cc(Cl)c(F)cc3C(C)(C)O)n2)c(OC)cc1N1CC[C@@H](N(C)C)C1
EGFR L858R/T790M,enzyme activity,ELISA,0.1 µM,50.2,C=C(Cl)C(=O)Nc1cc(Nc2nc(N3CCSCC3)c3sccc3n2)c(OC)cc1N(C)CCN(C)C
EGFR,enzyme activity,,0.1 µM,4.5,CC/C(=N\NC(=O)NCc1cccc(O)c1)c1ccc(O)c(C)c1O
EGFR L858R/T790M,enzyme activity,ELISA,0.1 µM,19.5,COc1cc(N(C)CCN(C)C)c(NC(=O)C=C(C)C)cc1Nc1nc(N2CCc3sccc3C2)c2sccc2n1
EGFR,enzyme activity,,0.1 µM,-2,COc1cc2nccc(Oc3ccc(NC(=O)c4c5n(n(-c6ccc(F)cc6)c4=O)CCCC5)cc3)c2cc1OC
EGFR L858R,enzyme activity,,10 µM,-1,CS(=O)(=O)Nc1cccc(-c2csc(NC(=O)CSc3nc4nccnc4c(=O)n3CCc3ccccc3)n2)c1
EGFR L858R/T790M,enzyme activity,ELISA,0.1 µM,23.5,C=CC(=O)Nc1cc(Nc2nc(N3CCc4sccc4C3)c3cccnc3n2)c(OC)cc1N1CCOCC1
EGFR,enzyme activity,,10 µM,-1.7,CNc1cccc2cc(C(=O)Nc3ccc(C(=O)O)cc3)c(=O)[nH]c12
"Epidermal growth factor receptor (EGFR, Homo sapiens, UniProt P00533, T790M)",enzyme activity,,1 µM,22,COc1cc2ncnc(Nc3ccc(Oc4ccccc4)c(C)c3C)c2cc1OC
EGFR,cell-free assay,,10 µM,56.6,CSc1nc(C)c(-c2ccnc(Nc3ccc(N4CCOCC4)cc3)c2)[nH]1
EGFR,enzyme activity,,2 µM,0,CNCc1ccc(-c2cc(-c3nc(-c4ccc(S(=O)(=O)C(C)C)cc4)cnc3N)on2)cc1
EGFR,enzyme activity,FRET,1 µM,28,COCCOc1cc2ncnc(Nc3cccc(OCCn4ccnc4[N+](=O)[O-])c3)c2cc1OCCOC
EGFR L858R,enzyme activity,,0.1 µM,26,COc1cc(-c2cc(-c3ccc(N4CCNCC4)cc3)cnc2N)cc(OC)c1OC
EGFR,enzyme activity,,1 µM,89,COc1cc2ncnc(Nc3ccc(Oc4ccccc4)cc3C)c2cc1OC
EGFR L858R/T790M,enzyme activity,ELISA,0.1 µM,34.6,COc1cc(N(C)CCN(C)C)c(NC(=O)/C=C/C(C)C)cc1Nc1nc(Nc2cnn(C)c2)c2sccc2n1
